# APP 5'UTR act – activates APP 5'UTR luciferase reporter; activation, % at 2 µM; 1% of 190,000 active; AID 1276; SH-SY5Y APP 5'UTR luciferase reporter, luminescence; zero percent = DMSO vehicle wells;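 active = activation above a set limit, based on mean plus 3 SD of controls, cut at about 140% in these data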
# FLuc stim CS – affects firefly luciferase, flagging false hits in luciferase stimulation screens; 200,000 tested, under 10 active; P08659; ATPlite luciferase biochemical, luminescence, 10 min; 0 = ATP-free wells, 1 = DMSO control; activation factor at 10 µM; AID 1027;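 active = luciferase activation factor, scaled between plate controls, of at least 2 with compound at 10 µM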
# Target sequence (P08659 whole entry, looked up): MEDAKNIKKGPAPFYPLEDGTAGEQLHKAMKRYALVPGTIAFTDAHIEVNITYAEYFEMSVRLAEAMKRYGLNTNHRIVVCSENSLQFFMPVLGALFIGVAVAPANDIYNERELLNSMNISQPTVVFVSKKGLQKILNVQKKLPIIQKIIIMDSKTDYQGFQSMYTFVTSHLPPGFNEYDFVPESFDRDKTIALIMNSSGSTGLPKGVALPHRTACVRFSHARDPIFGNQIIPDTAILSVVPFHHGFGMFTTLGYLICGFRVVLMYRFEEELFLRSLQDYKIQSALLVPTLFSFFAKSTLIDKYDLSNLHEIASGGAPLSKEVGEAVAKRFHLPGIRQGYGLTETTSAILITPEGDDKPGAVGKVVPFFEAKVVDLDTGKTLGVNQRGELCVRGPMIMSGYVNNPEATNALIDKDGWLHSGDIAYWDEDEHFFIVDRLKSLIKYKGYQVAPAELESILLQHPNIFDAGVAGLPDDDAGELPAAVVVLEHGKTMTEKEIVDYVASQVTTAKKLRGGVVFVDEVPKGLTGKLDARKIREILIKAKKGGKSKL
#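 Assay system: Luciferase/luciferin detection reagent, cell-free biochemical luciferase assay / Read-out: luciferase activation / Benchmarks: No-ATP low control, compound-free enzyme-plus-ATP high control / Medium: PBS buffer for ATP / Detection: luminescence measurement of luciferase light output / Schedule: 10 min at ambient temperature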
# APP 5UTR inh – APP translation inhibition. SH-SY5Y APP 5'UTR-luciferase reporter, luminescence. inhibition, % at 2 µM. 0.82% of 190,000 active;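 active = inhibition above a set limit, derived from the sample mean plus 3 SD, cut at about 45% in these data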
# NF-kB neuron act – raises NF-kB expression in human neuronal cells; NF-kB reporter expression; hits give high values; fold change at 12.5 µM; 1.6% of 190,000 active; AID 1239; in the data active = fold change above about 3.3
# FLuc inh counter – Photinus pyralis luciferase inhibition counter-screen; ATPLite firefly luciferase biochemical luminescence, 10 min; inhibition, % at 10 µM; 1.5% of 200,000 active; AID 1006;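 active = inhibition above about 50% when tested at 10 µM, limit read from the data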
# STAT1 act – increases IFN-gamma driven STAT1 reporter signal. NIH 3T3 STAT1-luciferase reporter, luminescence; 100% = IFN-gamma alone, no compound. activation (% of control), % at 5.5 µM. 2.6% of 200,000 active. AID 932;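 active = activation above the screen-wide mean activation plus 3 SD, cut at about 130% in these data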;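 also: raw ratio to IFN-gamma control signal so 100% means no change and 0% no light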
# Numbers without * were called inactive; nt = no result shown. Hits are enriched below; roughly 4.8% of the tested compounds scored in any of these assays.
SMILES,APP 5'UTR act,FLuc stim CS,APP 5UTR inh,NF-kB neuron act,FLuc inh counter,STAT1 act
CN=c1scc(-c2cccs2)n1/N=C/c1ccccc1O,-53,0.1,53*,0.17,94*,58
COc1ccc(CCNC(=O)CSc2nnnn2-c2ccccc2)cc1,-35,1,48*,0.99,-3,96
C=C1C(=O)C=C2CN(C(=O)c3ccccc3)[C@@](Cc3ccc(F)cc3)(C(=O)OC)[C@@H]12,-96,1.1,96*,0.14,-12,87
O=C(NC12CC3CC(CC(C3)C1)C2)c1ccc(-c2ccc(Cl)cc2)o1,55,0.8,-55,0.76,22,130*
Cc1ccc(NC(=O)c2ccc([N+](=O)[O-])o2)cc1S(=O)(=O)N1CCOCC1,-58,1,58*,2.8,-2,103
COc1ccc(-c2noc(CSc3ccccc3)n2)cc1OC,54,1,-54,2.3,0,130*
CCOc1ccc(NC(=O)c2ccccc2O)cc1,118,0.1,-118,6.3*,87*,101
Cc1ccc2nc(-c3ccc(NC(=S)NC(=O)CC(C)C)cc3)sc2c1,79,1,-79,1.4,0,114
CC(=NC1CCCC1)c1c(C)[nH]n(-c2nc3ccccc3s2)c1=O,61,0.8,-61,0.98,24,142*
Cc1nnc(SCc2ccccc2CSc2nnc(C)s2)s1,9,1.1,-9,1.2,-6,87
O=C(Nc1ccncc1)c1sc2ccccc2c1Cl,61,0.8,-62,1.4,16,121
COc1ccc2nc(NNC(=O)c3cc(=O)c4ccccc4o3)sc2c1,34,0.3,-34,0.87,69*,112
N/C(=N\OC(=O)Cc1cccs1)c1ccccc1,24,0.8,-24,2.3,24,137*
O=C(O)C(=O)/C(=C\c1ccc(Cl)cc1)c1ccc2ccccc2n1,86,1,-86,1.1,-2,130*
CCOC(=O)C(C)Sc1nc(-c2cccs2)ccc1C#N (stereo not given),17,1.1,-17,1.1,-6,97
CC(C)CCNC(=O)CN(C(=O)CCC(=O)Nc1ccccn1)c1ccc(F)c(Cl)c1,-15,1,15,1.1,-1,111
Oc1cccc(-c2nc3c4c(ncn3n2)-c2ccccc2CC42CCCC2)c1,1,1.1,-1,0.98,-6,100
CN(C(=S)NC(=O)CCCOc1ccc(Cl)cc1Cl)c1ccccc1,7,1,-6,1.3,0,96
COc1cc(/C=N/NC2=NC(C)(C)Cc3ccccc32)cc(OC)c1OC,-3,1,3,0.8,0,90
O=C(CSc1ccccc1)Nc1ccc(-c2nc3ccccc3[nH]2)cc1,93,0.6,-94,1.9,38,131*
O=C(CSc1cn(Cc2ccccc2)c2ccccc12)N1CCOCC1,28,1.1,-28,2,-6,126
CCOC(=O)c1ccc(NC(=O)c2n[nH]c(=O)c3ccccc23)cc1,37,0.9,-37,1.2,8,106
COc1ccc(C(=NNc2ccccc2C(=O)O)c2ccc(OC)cc2)cc1,6,1,-6,1.2,-4,94
CC(=O)c1ccc2c(c1)Cc1cc(C(C)=O)ccc1-2,75,1,-75,3,2,146*
CCCc1cc(=O)n2[nH]c(-c3ccc(Br)cc3)cc2n1,58,0.9,-58,2.1,10,144*
SMILES,APP 5'UTR act,FLuc stim CS,APP 5UTR inh,NF-kB neuron act,FLuc inh counter,STAT1 act
CCc1ccc(C(=O)/C=C/c2ccc([N+](=O)[O-])o2)cc1,-54,1,54*,2,4,100
CC(=O)OCC1(C)CN(c2ccccc2)N(C(=O)c2ccc(F)cc2)C1=O (stereo not given),30,1,-30,1.1,4,98
O=C(NO)c1ccccc1O,12,1.1,-12,1.2,-6,98
CC(=O)Oc1ccc2c(c1)C(=O)c1ccccc1CO2,8,0.3,-8,1.3,66*,100
O=C(Nc1ccc(N2CCCC2=O)cc1)c1cccc(F)c1,57,0.6,-57,5.4*,44,138*
c1ccc(CCc2nc(-c3ccccc3)no2)cc1,18,1,-18,1.8,2,134*
Cc1oc2cc(O)ccc2c(=O)c1-c1cnn(-c2ccccc2)c1,20,1,-20,2,4,93

# Screens (PubChem BioAssay)
